This is an account of results in ChEMBL document CHEMBL1250448, “Inhibitor hijacking of Akt activation” (Nat Chem Biol, 2009).

The term inhibition denotes the change of the read-out against control, counted positive when it falls.

Experiment [1] concerns the target T1, Serine/threonine-protein kinase Sgk3 (Homo sapiens) (UniProt Q96BR1).
T1 sequence (whole entry): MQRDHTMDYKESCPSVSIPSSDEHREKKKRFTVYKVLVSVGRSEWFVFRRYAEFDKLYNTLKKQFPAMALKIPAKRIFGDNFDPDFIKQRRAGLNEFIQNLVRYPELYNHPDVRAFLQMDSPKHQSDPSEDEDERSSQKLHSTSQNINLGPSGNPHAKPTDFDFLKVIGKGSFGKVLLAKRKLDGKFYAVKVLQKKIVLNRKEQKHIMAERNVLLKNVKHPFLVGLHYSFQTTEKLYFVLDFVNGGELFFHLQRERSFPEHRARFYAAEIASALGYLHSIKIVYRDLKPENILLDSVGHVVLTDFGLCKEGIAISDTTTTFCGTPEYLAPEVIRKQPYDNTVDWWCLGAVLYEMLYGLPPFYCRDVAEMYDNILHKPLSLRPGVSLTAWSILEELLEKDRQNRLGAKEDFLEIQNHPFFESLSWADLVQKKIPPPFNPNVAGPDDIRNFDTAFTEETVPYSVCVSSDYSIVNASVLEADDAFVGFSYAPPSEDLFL
Briefly: Inhibition of SGKL at 1 uM in presence of 10 uM ATP by Select Screen kinase assay relative to untreated control. The method, boiled down: (§1)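 Commercial SelectScreen profiling panel of 220 purified kinases. Each kinase was tested at a single inhibitor concentration of 1 μM, and activity was expressed as percent inhibition.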

The target in experiment [2] is Proto-oncogene tyrosine-protein kinase Src (Homo sapiens) (UniProt P12931). Nature of the experiment: Inhibition of SRC N1 at 1 uM in presence of 10 uM ATP by Select Screen kinase assay relative to untreated control. Put shortly: as §1
Proto-oncogene tyrosine-protein kinase Src (Homo sapiens), sequence (P12931 2-536 limits assumed): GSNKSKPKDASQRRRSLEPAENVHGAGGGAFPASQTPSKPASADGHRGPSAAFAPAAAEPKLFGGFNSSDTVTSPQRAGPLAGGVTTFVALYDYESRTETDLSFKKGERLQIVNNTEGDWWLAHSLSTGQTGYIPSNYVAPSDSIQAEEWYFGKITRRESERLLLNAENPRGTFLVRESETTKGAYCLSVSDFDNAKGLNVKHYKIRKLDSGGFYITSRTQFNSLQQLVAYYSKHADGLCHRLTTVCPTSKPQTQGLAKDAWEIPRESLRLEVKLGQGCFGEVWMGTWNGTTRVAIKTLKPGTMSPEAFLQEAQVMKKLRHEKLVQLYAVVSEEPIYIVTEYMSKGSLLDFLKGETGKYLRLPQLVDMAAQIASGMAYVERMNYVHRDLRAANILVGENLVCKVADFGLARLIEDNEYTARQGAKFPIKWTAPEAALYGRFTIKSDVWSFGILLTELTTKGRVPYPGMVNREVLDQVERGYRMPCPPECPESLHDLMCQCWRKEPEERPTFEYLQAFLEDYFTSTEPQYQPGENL
The target in experiment [3] is T2, Tyrosine-protein kinase ZAP-70 (Homo sapiens) (UniProt P43403).
T2 sequence (whole entry): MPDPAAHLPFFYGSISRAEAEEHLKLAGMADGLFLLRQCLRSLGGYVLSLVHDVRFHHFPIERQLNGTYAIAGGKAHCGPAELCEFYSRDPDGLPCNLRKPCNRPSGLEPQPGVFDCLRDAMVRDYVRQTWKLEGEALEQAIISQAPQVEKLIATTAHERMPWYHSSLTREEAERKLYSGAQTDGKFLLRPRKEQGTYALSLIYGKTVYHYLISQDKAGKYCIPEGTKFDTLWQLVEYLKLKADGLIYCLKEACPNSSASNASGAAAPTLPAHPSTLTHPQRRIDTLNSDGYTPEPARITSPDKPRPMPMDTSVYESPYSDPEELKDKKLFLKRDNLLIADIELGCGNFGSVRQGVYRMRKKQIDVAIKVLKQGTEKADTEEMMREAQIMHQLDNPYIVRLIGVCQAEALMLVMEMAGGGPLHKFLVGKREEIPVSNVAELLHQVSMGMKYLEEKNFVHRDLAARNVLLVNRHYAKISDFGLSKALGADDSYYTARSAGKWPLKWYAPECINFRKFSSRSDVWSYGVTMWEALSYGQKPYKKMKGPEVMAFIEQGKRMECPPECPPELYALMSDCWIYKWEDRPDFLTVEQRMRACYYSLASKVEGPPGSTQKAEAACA
Briefly: Inhibition of ZAP70 at 1 uM in presence of 10 uM ATP by Select Screen kinase assay relative to untreated control. The method, boiled down: as §1

The target in experiment [4] is T3, Serine/threonine-protein kinase DCLK2 (Homo sapiens) (UniProt Q8N568).
T3 sequence (whole entry): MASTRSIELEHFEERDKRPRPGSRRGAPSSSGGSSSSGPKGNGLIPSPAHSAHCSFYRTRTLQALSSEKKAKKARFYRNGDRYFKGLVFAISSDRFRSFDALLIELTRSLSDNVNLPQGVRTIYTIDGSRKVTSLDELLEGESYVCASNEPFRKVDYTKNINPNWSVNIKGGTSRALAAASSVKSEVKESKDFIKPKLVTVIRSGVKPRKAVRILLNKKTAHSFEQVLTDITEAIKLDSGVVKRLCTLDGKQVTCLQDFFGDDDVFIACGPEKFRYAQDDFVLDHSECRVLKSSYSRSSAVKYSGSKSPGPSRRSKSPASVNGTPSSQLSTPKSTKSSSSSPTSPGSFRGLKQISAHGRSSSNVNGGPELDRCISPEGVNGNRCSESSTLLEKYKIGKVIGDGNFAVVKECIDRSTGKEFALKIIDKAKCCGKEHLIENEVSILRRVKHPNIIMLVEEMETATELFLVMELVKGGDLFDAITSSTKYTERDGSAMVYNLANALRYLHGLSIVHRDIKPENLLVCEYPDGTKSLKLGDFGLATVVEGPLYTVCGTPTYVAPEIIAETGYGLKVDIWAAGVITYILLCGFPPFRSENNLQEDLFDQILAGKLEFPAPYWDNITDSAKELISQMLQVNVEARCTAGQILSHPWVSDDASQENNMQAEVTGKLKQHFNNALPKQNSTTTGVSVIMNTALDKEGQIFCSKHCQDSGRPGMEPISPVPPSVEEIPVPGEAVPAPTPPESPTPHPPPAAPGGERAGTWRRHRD
Briefly: Inhibition of DCAMKL2 at 1 uM in presence of 100 uM ATP by Select Screen kinase assay relative to untreated control. The method, boiled down:
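Single-point screen at 1 μM against a panel of 220 purified kinases, run by Invitrogen staff as a SelectScreen profiling service. Read-out is percent inhibition of kinase activity.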

Experiment [5] concerns the target T4, Homeodomain-interacting protein kinase 4 (Homo sapiens) (UniProt Q8NE63).
T4 sequence (whole entry): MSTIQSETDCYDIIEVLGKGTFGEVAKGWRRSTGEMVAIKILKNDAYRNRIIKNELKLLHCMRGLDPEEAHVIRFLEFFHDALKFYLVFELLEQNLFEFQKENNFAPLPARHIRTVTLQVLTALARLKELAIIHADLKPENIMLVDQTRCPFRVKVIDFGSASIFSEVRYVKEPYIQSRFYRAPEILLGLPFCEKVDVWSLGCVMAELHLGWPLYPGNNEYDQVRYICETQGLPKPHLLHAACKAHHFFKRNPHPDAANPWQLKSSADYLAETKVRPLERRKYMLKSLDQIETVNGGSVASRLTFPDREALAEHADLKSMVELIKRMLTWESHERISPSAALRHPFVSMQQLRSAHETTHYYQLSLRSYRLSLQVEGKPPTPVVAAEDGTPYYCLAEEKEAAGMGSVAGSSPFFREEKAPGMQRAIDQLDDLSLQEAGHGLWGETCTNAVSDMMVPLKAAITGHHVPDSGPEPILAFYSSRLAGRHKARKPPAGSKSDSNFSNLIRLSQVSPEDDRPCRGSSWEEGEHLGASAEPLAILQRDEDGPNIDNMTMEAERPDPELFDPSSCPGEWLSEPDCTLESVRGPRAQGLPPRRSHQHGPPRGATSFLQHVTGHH
Briefly: Inhibition of HIPK4 at 1 uM in presence of 10 uM ATP by Select Screen kinase assay relative to untreated control. Put shortly: (§2)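 Single-concentration profiling at 1 μM against a panel of 220 purified kinases, run as an outsourced SelectScreen kinase profiling service. Activity is expressed as percent inhibition.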

Experiment [6] deals with Dual specificity mitogen-activated protein kinase kinase 2 (Homo sapiens) (UniProt P36507). Nature of the experiment: Inhibition of MAP2K2 at 1 uM in presence of 100 uM ATP by Select Screen kinase assay relative to untreated control. Put shortly:
as §2

Dual specificity mitogen-activated protein kinase kinase 2 (Homo sapiens), sequence (P36507 whole entry): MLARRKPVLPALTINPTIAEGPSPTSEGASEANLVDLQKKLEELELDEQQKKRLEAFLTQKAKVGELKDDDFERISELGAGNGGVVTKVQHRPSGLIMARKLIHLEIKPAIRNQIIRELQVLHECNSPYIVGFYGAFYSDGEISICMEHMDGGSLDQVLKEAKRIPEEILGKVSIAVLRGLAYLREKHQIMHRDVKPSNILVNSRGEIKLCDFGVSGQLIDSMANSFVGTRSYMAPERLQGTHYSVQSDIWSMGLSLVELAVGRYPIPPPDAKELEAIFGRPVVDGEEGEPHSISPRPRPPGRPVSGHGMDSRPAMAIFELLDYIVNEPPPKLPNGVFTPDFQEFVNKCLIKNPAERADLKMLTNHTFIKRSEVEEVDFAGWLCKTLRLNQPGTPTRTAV

In the case of `COc1ccccc1N1CCN(c2ncnc3[nH]nc(Br)c23)CC1`, the inhibition in experiment [1] stood at 17%; in experiment [2], 15%; in experiment [3], 4%; in experiment [4], 6%; in experiment [5], 18%; in experiment [6], 21%.

For `Cc1n[nH]c2ccc(-c3cncc(OC[C@@H](N)Cc4c[nH]c5ccccc45)c3)cc12`, the inhibition amounted to 78% in experiment [1]; 5% in experiment [2]; 11% in experiment [3]; 11% in experiment [4]; 75% in experiment [5]; 42% in experiment [6].

Turning to `O=C(NCCCNc1nc(Nc2cccc(NC(=O)N3CCCC3)c2)ncc1I)c1cccs1`, the inhibition worked out at 12% in experiment [1]; 30% in experiment [2]; 24% in experiment [3]; 10% in experiment [4]; 48% in experiment [5]; 69% in experiment [6].
